Measured values taken from ChEMBL document CHEMBL1275590, “Novel arylimidamides for treatment of visceral leishmaniasis” (Antimicrob Agents Chemother, 2010).

Assays:
Mus musculus [1] = assay: Hepatotoxicity in BALB/c mouse assessed as alkaline phosphatase level in serum at 10 mg/kg/day, iv administered for five days (Rvb= 134 U/L); assay type: toxicity, organism-based; set-up: route intravenous; settings: in vivo
Mus musculus [2] = assay: (§1) Volume of distribution in Swiss Webster mouse at 66 mg/kg, po by HPLC-MS/MS analysis; assay type: ADME, organism-based; set-up: dose 66 mg/kg, route oral; settings: in vivo
Method in brief: (§2)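 Male Swiss Webster mice (n = 3 per time point), single dose by oral gavage (sterile water solution) or tail-vein bolus i.v. (water diluted 1:1 with 2× saline, over ~10–20 s); dose volume 5 ml/kg. Terminal blood sampled from 5 min to 72 h postdose; plasma quantified by HPLC-MS/MS (positive-ion SRM). Noncompartmental analysis gave Cmax, Tmax, AUC0-∞, CL, Vss; bioavailability from p.o. versus i.v. exposure.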

[3] = AUC (0 to infinity) in Swiss Webster mouse at 4.9 mg/kg, iv by HPLC-MS/MS analysis; assay type: ADME, organism-based; set-up: time infinity, dose 4.9 mg/kg, route intravenous; settings: plasma
Method in brief: (§3)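 Male Swiss Webster mice, n = 3 per time point. For i.v., the compound was dissolved in sterile water, diluted 1:1 with 2× saline, and given as a tail-vein bolus over ~10–20 s. For p.o., it was given by gavage in sterile water. Dose volume was 5 ml/kg. Terminal plasma was taken from 5 min to 72 h and measured by HPLC-MS/MS (calibration 2.5–10,000 nM). Parameters came from noncompartmental analysis.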

Mus musculus [4] = assay: Renal toxicity in BALB/c mouse assessed as blood urea nitrogen level in serum at 10 mg/kg/day, iv administered for five days (Rvb= 20 mg/dl); assay type: organism-based; set-up: route intravenous; settings: in vivo
Method in brief: (§4)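 Female BALB/c mice (n = 5 per dose), dosed once daily for 5 consecutive days p.o. (20 ml/kg) or i.v. (10 ml/kg) with compound in sterile water, prepared fresh daily under yellow light. Vehicle controls n = 5 per route. Clinical observations, body weights, serum chemistry and hematology on day 6 before necropsy; histopathology of formalin-fixed tissues. Chemistry analysed by one-way ANOVA with Dunnett's posttest.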

Mus musculus [5] = assay: Toxicity in BALB/c mouse assessed as occurrence of hemorrhage at 150 mg/kg/day, po; assay type: organism-based; set-up: route oral; settings: in vivo; method in brief: as §4
Mus musculus [6] = assay: Toxicity in BALB/c mouse assessed as occurrence of edema at 150 mg/kg/day, po; assay type: organism-based; set-up: route oral; settings: in vivo; method in brief: as §4
Mus musculus [7] = assay: AUC (0 to infinity) in Swiss Webster mouse at 131 mg/kg, po by HPLC-MS/MS analysis; assay type: ADME, organism-based, Plasma; set-up: dose 131 mg/kg, route oral, time infinity; settings: in vivo; method in brief: as §3
[8] = Oral bioavailability in Swiss Webster mouse at 16.5 mg/kg by HPLC-MS/MS analysis; assay type: ADME, organism-based; settings: in vivo; method in brief: as §2
Mus musculus [9] = assay: AUC (0 to infinity) in Swiss Webster mouse at 16.5 mg/kg, po by HPLC-MS/MS analysis; assay type: ADME, organism-based, Plasma; set-up: time infinity, dose 16.5 mg/kg, route oral; settings: in vivo; method in brief: as §3
Mus musculus [10] = assay: Toxicity in BALB/c mouse at 50 mg/kg/day, po administered for five days; assay type: organism-based; set-up: route oral; settings: in vivo
[11] = Oral bioavailability in Swiss Webster mouse at 70 mg/kg by HPLC-MS/MS analysis; assay type: ADME, organism-based; settings: in vivo; method in brief: as §2
[12] = Induction of mutagenicity in Salmonella serovar Typhimurium TA 98 assessed as number of revertant colonies at 100 ug by Ames assay; assay type: toxicity, Salmonella enterica subsp. enterica serovar Typhimurium; settings: in vivo
Method in brief: (§5)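 Ames plate incorporation with S. Typhimurium TA98 and TA100, with or without Aroclor 1254-induced rat liver S9 (10% vol/vol). Compound was dissolved in sterile water and serially diluted to 1–500 μg/plate. Positive controls were 2-nitrofluorene and sodium azide without S9, and 2-aminoanthracene with S9; sterile water and DMSO served as vehicles. Revertant colonies and background lawn were scored. A mutagen was defined as a mean revertant count at least 2-fold over solvent control. Single experiment.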

[13] = Induction of mutagenicity in Salmonella serovar Typhimurium TA 98 assessed as number of revertant colonies at 500 ug by Ames assay in presence of Aroclor 1254-induced rat liver S9 metabolic activation system; assay type: toxicity, subcellular, Salmonella enterica subsp. enterica serovar Typhimurium
Method in brief: (§6)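 Plate incorporation test, S. Typhimurium TA98 (and TA100), with or without Aroclor 1254-induced rat liver S9 (10% vol/vol). Compound dissolved in sterile water, serially diluted to 1–1,000 or 1–500 μg/plate. Positive controls: 2-nitrofluorene and sodium azide without S9, 2-aminoanthracene with S9; water and DMSO vehicle controls. Revertant colonies and background lawn scored; mutagen if mean revertants ≥2-fold solvent control. Single experiment.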

Leishmania donovani [14] = assay: Antileishmanial activity against Leishmania donovani WR378 infected in golden Syrian hamster assessed as reduction in spleen parasitemia at 30 mg/kg/day, po administered for five days; assay type: functional; settings: 120 h
Method in brief: (§7)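 11-day golden hamster VL model adapted from an 8-day method, using L. donovani WR378 metacyclic promastigotes. Dosing was oral, once daily for 5 days. Animals were euthanized on day 11 post-infection. Liver, spleen and femoral bone marrow (flushed with Schneider's medium) were harvested.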

[15] = Induction of mutagenicity in Salmonella serovar Typhimurium TA 98 assessed as number of revertant colonies at 50 ug by Ames assay in presence of Aroclor 1254-induced rat liver S9 metabolic activation system; assay type: toxicity, subcellular, Salmonella enterica subsp. enterica serovar Typhimurium; method in brief: as §6
[16] = as §1; assay type: ADME, organism-based; set-up: dose 66 mg/kg, route oral; settings: Swiss Webster, in vivo; method in brief: as §2
Mus musculus [17] = assay: Volume of distribution in Swiss Webster mouse at 70 mg/kg, po by HPLC-MS/MS analysis; assay type: ADME, organism-based; set-up: dose 70 mg/kg, route oral; settings: in vivo
Method in brief: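 Male Swiss Webster mice (n = 3 per time point) got a single oral gavage dose in sterile water, 5 ml/kg. The 5 mM formulation was a clear solution; the 20 and 40 mM formulations were gelatinous. Terminal blood was collected from 5 min to 72 h postdose, and plasma was analysed by HPLC-MS/MS. Volume of distribution came from noncompartmental analysis.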

[18] = Induction of mutagenicity in Salmonella serovar Typhimurium TA 98 assessed as number of revertant colonies at 1 ug by Ames assay; assay type: toxicity, Salmonella enterica subsp. enterica serovar Typhimurium; settings: in vivo; method in brief: as §5
Leishmania donovani [19] = assay: Antileishmanial activity against Leishmania donovani WR378 infected in golden Syrian hamster assessed as reduction in bone marrow parasitemia at 100 mg/kg/day, po administered for five days; assay type: functional; settings: 120 h; method in brief: as §7
[20] = Induction of mutagenicity in Salmonella serovar Typhimurium TA 100 assessed as number of revertant colonies at 50 ug by Ames assay; assay type: toxicity, Salmonella enterica subsp. enterica serovar Typhimurium; settings: in vivo; method in brief: as §5
[21] = Volume of distribution in Swiss Webster mouse at 5 mg/kg, iv by HPLC-MS/MS analysis; assay type: ADME, organism-based; set-up: dose 5 mg/kg, route intravenous; settings: in vivo
Method in brief: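 Male Swiss Webster mice (n = 3 per time point) got a single tail-vein bolus over ~10 to 20 s, 5 ml/kg. Compound was dissolved in sterile water at 2× and diluted 1:1 with 2× saline. Terminal blood was taken from 5 min to 72 h, and plasma was quantified by HPLC-MS/MS. Vss came from noncompartmental analysis.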

[22] = Induction of mutagenicity in Salmonella serovar Typhimurium TA 98 assessed as number of revertant colonies at 10 ug by Ames assay; assay type: toxicity, Salmonella enterica subsp. enterica serovar Typhimurium; settings: in vivo; method in brief: as §5
Mus musculus [23] = assay: Hepatotoxicity in BALB/c mouse assessed as alkaline phosphatase in serum at 150 mg/kg/day, po administered for five days (Rvb= 129 U/L); assay type: toxicity, organism-based; set-up: route oral; settings: in vivo
[24] = Induction of mutagenicity in Salmonella serovar Typhimurium TA 98 assessed as number of revertant colonies at 5 ug by Ames assay; assay type: toxicity, Salmonella enterica subsp. enterica serovar Typhimurium; settings: in vivo; method in brief: as §5
Mus musculus [25] = assay: Hepatotoxicity in BALB/c mouse assessed as AST level in serum at 100 mg/kg/day, po administered for five days (Rvb= 70 U/L); assay type: toxicity, organism-based; set-up: route oral; settings: in vivo
[26] = Induction of mutagenicity in Salmonella serovar Typhimurium TA 100 assessed as number of revertant colonies at 10 ug by Ames assay; assay type: toxicity, Salmonella enterica subsp. enterica serovar Typhimurium; settings: in vivo; method in brief: as §5

With `CCOc1cc(NC(=N)c2ccccn2)ccc1-c1ccc(-c2ccc(NC(=N)c3ccccn3)cc2OCC)o1` the Activity (Mus musculus [1]) was 118 U/L, the Vd (Mus musculus [2]) was 71 L/kg and the AUC(0-inf) [3] was 4.5 µM·h. The Activity (Mus musculus [4]) was 24 mg/dL, the Activity (Mus musculus [5]) was “Toxic” and the Activity (Mus musculus [6]) was “Toxic”. The AUC (Mus musculus [7]) was 30 µM·h, the bioavailability [8] was 3.3% and the AUC (Mus musculus [9]) was 0.5 µM·h.

For `CC(C)Oc1cc(NC(=N)c2ccccn2)ccc1-c1ccc(-c2ccc(NC(=N)c3ccccn3)cc2OC(C)C)o1`, the Activity (Mus musculus [10]) was “Non-toxic”, the bioavailability [11] was 10.4% and the Activity [12] was 34. For the same molecule, the Activity [13] was 47, the inhibition in vivo at 30 mg/kg/day (Leishmania donovani [14]) was 67% and the Activity [15] was 39. The Tmax [16] was 4.98 min, the Vd (Mus musculus [17]) was 54 L/kg and the Activity [18] was 38. For the same molecule, the inhibition in vivo at 100 mg/kg/day (Leishmania donovani [19]) was 92%, the Activity [20] was 79 and the Vd [21] was 15 L/kg. The Activity [22] was 29, the Activity (Mus musculus [23]) was 142 U/L and the Activity [24] was 29. It also gave an Activity (Mus musculus [25]) of 68 U/L and an Activity [26] of 148.
